Measurements collected from several papers.
Protocols differ between the studies behind these lines.
CDK2 with cyclin A2: Cyclin-dependent kinase 2, with cyclin A2 (CDK2, Homo sapiens, UniProt P24941)
ST14: Suppressor of tumorigenicity 14 protein (ST14, Homo sapiens, UniProt Q9Y5Y6)
Oprd1: Delta-type opioid receptor (Oprd1, Rattus norvegicus, UniProt P33533)

Structure (SMILES)	target	assay	conditions	measurement	value
CC(=O)Nc1c(N)nc(SCC(=O)N/N=C/c2ccc([N+](=O)[O-])cc2)[nH]c1=O	CDK2 with cyclin A2	enzyme activity, inhibitor	20 nM	inhibition	21.3%
N=C(N)NCCC[C@H](NC(=O)[C@@H](NC(=O)[C@H](Cc1cscn1)NC(=O)CCc1ccccc1)C1CC1)C(=O)c1nc2ccccc2s1	ST14	enzyme activity, inhibitor	0.1 µM	remaining activity	90%
CNc1ncc2c(/C=C/C(=O)N3CCC(OC)CC3)nn(Cc3cccc(C(F)(F)F)c3)c2n1	Mitogen-activated protein kinase kinase kinase 14 (MAP3K14, Homo sapiens, UniProt Q99558)	enzyme activity, inhibitor, radiometric	1 µM	remaining activity	105%
N=C(N)NCCC[C@H](NC(=O)[C@H](Cc1cccc(I)c1)NC(=O)[C@H](Cc1cscn1)NC(=O)CCc1ccccc1)C(=O)c1nc2ccccc2s1	ST14	enzyme activity, inhibitor	0.1 µM	remaining activity	79%
C=CC(=O)N1CCC(COCC(=O)N2CCN(c3nc(-c4cnc(N)nc4C(F)F)nc(N4CCOC[C@@H]4C)n3)CC2)CC1	ALK tyrosine kinase receptor (ALK, Homo sapiens, UniProt Q9UM73)	binding, competition with immobilised ligand	1 µM	remaining binding	72%
CNC(=O)c1cc(Oc2ccc(NC(=O)Nc3ccc(Cl)c(C(F)(F)F)c3)cc2)ccn1	CDK2 with cyclin A2	enzyme activity, inhibitor	1 nM	inhibition	19.6%
COc1cc(-c2cncc3c2CN(C)Cc2cc(N4CCNCC4)ccc2-3)cc(OC)c1OC	Tyrosine-protein kinase Fyn (FYN, Homo sapiens, UniProt P06241)	enzyme activity, inhibitor	1 µM	remaining activity	94%
CC(=O)Nc1c(N)nc(SCC(=O)NN)[nH]c1=O	CDK2 with cyclin A2	enzyme activity, inhibitor	20 nM	inhibition	30.9%
COc1ccc2[nH]c3c(c2c1)[C@H]1C[C@@H]([C@H]3C)N(Cc2ccccc2)C[C@]1(C)O	Oprd1	ligand displacement, radioligand	1 µM	inhibition	13%
CC(C)C[C@@H](C(=O)N[C@@H](CCCNC(=N)N)C(=O)c1nc2ccccc2s1)N(C)C(=O)[C@H](Cc1cscn1)NC(=O)CCc1ccccc1	ST14	enzyme activity, inhibitor	0.1 µM	remaining activity	50%
COc1ccc(CN2C[C@](C)(O)[C@@H]3C[C@H]2[C@@H](C)c2nc4ccccc4c(-c4ccccc4)c23)cc1	Oprd1	ligand displacement, radioligand	1 µM	inhibition	0%
N=C(N)NCCC[C@H](NC(=O)[C@@H](NC(=O)[C@H](Cc1cscn1)NC(=O)CCc1ccccc1)c1ccccc1)C(=O)c1nc2ccccc2s1	ST14	enzyme activity, inhibitor	0.1 µM	remaining activity	33%
Cc1cc([C@@H](C)Nc2ccccc2C(=O)O)c2nc(N3CCC(F)(F)CC3)c(C#N)c(=O)n2c1	Serine/threonine-protein kinase pim-1 (PIM1, Homo sapiens, UniProt P11309)	binding, competition with immobilised ligand	1 µM	remaining binding	100%
